Compound activity as filed in PubChem.
Efflux pump mplx: inhibitors of Candida antifungal efflux pumps expressed in yeast; S. cerevisiae Candida pump triplex, Nile Red efflux; inhibition, % at 10 µM; hit rate 0.44% among 330,000;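 active = plate passing quality check with inhibition over a set limit, or well fluorescence over plate mean plus 4 SD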;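 also: Nile Red retained in pooled yeast measured as flow cytometry median fluorescence; 0% = buffer negative control and 100% = Enniatin B positive control; higher means more Nile Red kept so more efflux inhibition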
FN deposition inh: fibronectin deposition inhibition; AH1F fibroblasts, Alexa488-fibronectin deposition fluorescence, overnight; inhibition, % at 12.6 µM; hit rate 0.086% among 350,000;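 active = mean inhibition across replicates of 30% or more, regardless of how many single replicates reach that level; inconclusive = mean under 30% yet at least half of replicates reach 30%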;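 also: positive control wells lacked labelled fibronectin entirely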
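test system = AH1F fibroblasts assembling fluorescent fibronectin matrix | quantity = 10000 AH1F cells per well | buffer or medium = DMEM plus 2% serum, read in PBS | doses = single dose, pinned | incubation = 1 h cell attachment, overnight exposure to compound and label | detection = fluorescence at 485 nm excitation, 525 nm emission | read-out basis = inhibition from reduced deposited-fibronectin fluorescence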
CaV13 FRET inh: Disruptors of the CACNA1D IQ motif to Ca2+-dependent inactivation inhibitor domain association, primary screening, Förster resonance energy transfer in intact living …; HEK cells, CFP/YFP FRET ICDI-IQ, plate reader, 10 min; percent FRET-ratio fall versus neutral wells; inhibition, % at 12.3 µM; hit rate 0.098% among 340,000;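 active = mean replicate inhibition of at least 30% and at least 1% of replicates passing that level; inconclusive = only one of the two criteria is met; inactive = neither criterion is met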;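 also: 0% = median of the neutral control wells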
SR-BI HDL uptake: inhibitors of mouse SR-BI mediated HDL lipid uptake; inhibition, % at 12.5 µM; hit rate 0.96% among 320,000; ldlA[mSR-BI] CHO cells, DiI-HDL uptake fluorescence, 3 h; AID 488896;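 active = mean replicate inhibition of at least 70% and a set share of replicates each scoring 70 or more; inconclusive = meets just one of the two criteria; inactive = fails both criteria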;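 also: 0% = median of neutral control wells and 100% = median of positive control wells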
Target sequence (Q61009 whole entry, looked up): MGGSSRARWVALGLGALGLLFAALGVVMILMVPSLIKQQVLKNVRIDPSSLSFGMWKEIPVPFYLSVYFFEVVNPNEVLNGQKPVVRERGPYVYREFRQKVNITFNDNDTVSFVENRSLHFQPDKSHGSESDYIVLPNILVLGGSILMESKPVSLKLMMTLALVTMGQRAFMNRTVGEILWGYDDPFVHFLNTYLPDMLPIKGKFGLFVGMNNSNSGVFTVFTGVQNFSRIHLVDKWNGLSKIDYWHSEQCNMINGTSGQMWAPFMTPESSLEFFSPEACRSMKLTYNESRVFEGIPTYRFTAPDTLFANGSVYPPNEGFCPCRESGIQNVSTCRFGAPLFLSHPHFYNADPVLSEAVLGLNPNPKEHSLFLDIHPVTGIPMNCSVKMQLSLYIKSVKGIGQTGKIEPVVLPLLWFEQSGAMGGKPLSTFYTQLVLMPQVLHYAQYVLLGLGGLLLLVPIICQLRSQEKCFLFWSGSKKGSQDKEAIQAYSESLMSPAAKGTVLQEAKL
SR-BI uptake up: SR-BI HDL lipid transfer activation. hit rate 0.096% among 320,000. activation, % at 12.5 µM. AID 504775. CHO ldlA[mSR-BI] cells, DiI-HDL uptake fluorescence, 3 h; 100 = double the neutral-control signal;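 active = mean replicate activation of at least 60% and every replicate at or above 60%; inconclusive = mean or all-replicate condition met, but not both; inactive = mean below 60% and not all replicates reaching 60%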;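 also: 0% = median plate neutral-control signal and 100% = twice that signal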
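Material – SR-BI-overexpressing, LDLR-lacking CHO cells · Medium – BSA-supplemented, HEPES-buffered Ham's F12, pH 7.4 · Doses – single concentration · Times – compound with DiI-HDL co-incubation, 3 h at 37 °C · Measured by – bottom-read fluorescence, 550/595 nm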
Numbers without * were called inactive; u = inconclusive; x = not tested or not shown; + = active, no number. Sampled rows, rich in hits. Any-hit rate of the full collection: about 1.2%.

SMILES	Efflux pump mplx	FN deposition inh	CaV13 FRET inh	SR-BI HDL uptake	SR-BI uptake up
O=C(Nc1ccc(NC(=O)N2CCN(c3ccccc3O)CC2)cc1)N1CCN(c2ccccc2O)CC1	0	-1	-2	74*	-74
O=C(N/N=C/c1cc(Br)ccc1O)c1ccccc1Cl	1	1	-3	84*	-84
CC(C)[C@H]1COCc2cn(nn2)CC[C@H](Cc2ccccc2)C(=O)N1	x	0	x	x	x
O=C(c1ccc(NS(=O)(=O)c2cccc([N+](=O)[O-])c2)cc1)N1CCN(C(=O)c2ccco2)CC1	0	4	-3	-63	63*
Cc1ccc(C(F)(F)F)cc1NC(N)=S	0	3	-9	77*	-77
C[C@H]1CN([C@@H](C)CO)C(=O)c2cc(-c3ccncc3)cnc2O[C@@H]1CN(C)C(=O)C1CC1	x	-2	x	x	x
O=C1c2ccccc2S(=O)(=O)c2cc(N3CCC(C(=O)N4CCCCC4)CC3)ccc21	x	-2	+	x	x
CC(=O)Nc1ccc2c(c1)Cc1ccc(Cl)cc1-2	x	3	-6	74*	-74
C=CCN1CC(=O)N2C(c3ccccc3)c3[nH]c4ccccc4c3C[C@H]2C1=O (some centres not stated)	0	0	-14	78*	-78
O=C1c2cccc3cccc(c23)C(=O)N1CCN1CCN(C(=S)Nc2ccc(Cl)cc2)CC1	-1	2	-5	68	-68
CCC(=O)Nc1ccc2c(c1)C(=O)N(C)C[C@@H](OC)[C@@H](C)CN(C(=O)c1ccccn1)[C@@H](C)CO2	x	-1	x	x	x
CCOc1ccc(NC(=O)CN(C)C(=O)c2ccccc2CCc2ccccc2)cc1OCC	0	-1	-2	94*	-94
COc1ccc(NC(=O)c2sc3nc(-c4cccnc4)ccc3c2N)cc1	0	-20	-16	u	-72
CC(C)c1c(C(=O)N/N=C/c2ccc(C(F)(F)F)cc2)nnn1-c1nonc1N	0	24	-4	77*	-77
Cc1c(NC(=O)c2cc(-c3ccc(F)cc3)nc3ccccc23)c(=O)n(-c2ccccc2)n1C	0	-2	-6	86*	-86
CCOC(=O)c1c(-c2ccc(OC)cc2)csc1NC(=O)COc1ccc2c(C)cc(=O)oc2c1	0	-4	-2	73*	-73
CC(C)COC(=O)N(C)C[C@H]1OCc2ccccc2-c2ccccc2C(=O)N([C@H](C)CO)C[C@@H]1C	x	-20	x	x	x
CCCCCn1c(=O)c(-c2nc3ccccc3[nH]2)c(O)c2ccccc21	1	5	-6	95*	-95
CCCCCCCCC(=O)N/N=C(\C)c1cccnc1	0	5	-4	-14	14
COc1ccc(NCc2ccc(OC)c(OC)c2)cc1	7.5*	x	x	x	x
C[C@@H]1C(=O)N[C@H](c2ccc(F)cc2)CC=CC[C@H](C)Oc2ccccc2C(=O)N1C (mixture of isomers)	x	8	x	x	x
O=C(Nc1ccc(F)cc1)c1nc(S(=O)(=O)Cc2ccccc2)ncc1Cl	0	-1	-13	-22	22
N#CC(C#N)=CC1=C2OC(c3ccccc3)=CC(c3ccccc3)=C2CCC1	0	x	x	116*	-116
O=C(CSC1=NCCN1)NC12CC3CC(CC(C3)C1)C2	0	x	-7	73*	-73
CCN(CC)c1ccc(C=NNc2ccc([N+](=O)[O-])cn2)cc1	x	-2	-14	84*	-84
SMILES	Efflux pump mplx	FN deposition inh	CaV13 FRET inh	SR-BI HDL uptake	SR-BI uptake up
CC(=O)N(Cc1ccc(F)cc1)C1=C(NCCc2ccccc2)C(=O)c2ccccc2C1=O	0	42*	-2	16	-16
NC(=O)NCCC1=CCCCC1	0	-7	x	-93	93*
COc1ccc(/C=C2\Sc3ccc(C(=O)N4CCCC4)cc3N(C)C2=O)cc1OC	0	x	x	68	-68
C[C@@H]1CN([C@H](C)CO)C(=O)c2cc(C#CCN(C)C)cnc2O[C@@H]1CN(C)C(=O)NC1CCCCC1	x	-2	x	x	x
Cc1ccc(CN2CCSc3ccc(C(=O)NCCCN4CCN(C)CC4)cc32)cc1	0	-13	-3	18	-18
C=CC[n+]1ccc(/C=C2\C=Cc3cc(C)ccc3N2CC)c2ccccc21	x	x	x	92*	-92
Cn1cnnc1Sc1nc([N+](=O)[O-])nn1C	0	-4	8	7	-7
Cn1nnc2cc(NC(=O)Nc3ccccc3F)ccc21	x	-7	-17	x	x
Cc1cc(NC(=O)c2cnn3c(C(F)(F)F)cc(-c4ccc(Br)cc4)nc23)no1	0	1	-5	77*	-77
CCOc1ccccc1/C=N/NC(=O)c1cccc(S(=O)(=O)N2CCOCC2)c1	0	2	-2	82*	-82
CCOC(=O)C1=C(C)N=c2s/c(=C/c3cccc([N+](=O)[O-])c3O)c(=O)n2C1c1ccc(OC)cc1OC (configuration not stated)	0.7*	1	-19	19	-19
CCn1c(=O)c2cc(C(=O)NCC(OC)OC)sc2c2ccccc21	0	0	-4	25	-25
O=C(N/N=C/c1sc(N2CCOCC2)nc1-c1ccccc1)c1ccccc1Cl	0	-22	-5	83*	-83
COc1ccccc1CN(C)C[C@@H]1OCc2ccccc2-c2c(n(C)c3ccccc23)C(=O)N([C@H](C)CO)C[C@H]1C	x	5	x	x	x
CC1C(=O)C(C)C(c2cc(Cl)ccc2O)NC1c1cc(Cl)ccc1O (configuration not stated)	-1	3	-1	86*	-86
Cc1noc(C)c1NC(=O)N[C@H]1CC[C@@H](CC(=O)Nc2ccc(-c3ccccc3)cc2)O[C@@H]1CO	x	-16	x	x	x
CCn1c(=O)[nH]c2cc(C(=O)Nc3cc(C)cc(C)c3)ccc2c1=O	0	14	6	72*	-72
CCCNC(=O)N(C)C[C@H]1Oc2cc(C#CC(C)C)ccc2S(=O)(=O)N([C@@H](C)CO)C[C@@H]1C	x	-9	x	x	x
C=CCn1c(SCc2cc(=O)n3ccsc3n2)nc2cc(Cl)ccc2c1=O	0	-1	-5	20	-20
O=C(Nc1ccc(Cl)cc1)N[C@@H]1CC[C@@H](CCNS(=O)(=O)c2ccccc2F)O[C@H]1CO	x	-10	x	x	x
Cc1ccc(C)c(SCC(=O)N(C)C2CCS(=O)(=O)C2)c1 (configuration not stated)	0	1	-5	5	-5
COc1cccc(CN2CCN(C(=O)c3ccc(-c4ccccc4)cc3)CC2)c1	0	1	-3	39	-38
COc1ccc(-c2cnc3c(c2)C(=O)N([C@@H](C)CO)C[C@@H](C)[C@@H](CN(C)S(=O)(=O)c2ccc(OC)cc2)O3)cc1	x	17	x	x	x
COc1ccc(NS(=O)(=O)c2cc([N+](=O)[O-])ccc2N/N=C/c2c(C)[nH]c3ccccc23)cc1	x	-6	-7	11	-11
CO[C@@H]1CN(C)C(=O)c2ccc(NS(=O)(=O)c3ccccc3)cc2OC[C@@H](C)N(C)C[C@@H]1C	x	6	x	x	x
